Reference: ChEMBL document CHEMBL3286367, “Synthesis of new class of spirocarbocycle derivatives by multicomponent domino reaction and their evaluation for antimicrobial, anticancer activity and molecular docking studies” (2014)
≈ marks a conversion by molar mass, not a printed value. Calls of active or inactive are those of the source. No cut-off for these calls is given here.

Columns and labels:
[1] = test system: Staphylococcus epidermidis; assay: Antimicrobial activity against Staphylococcus epidermidis MTCC 3615 assessed as zone of inhibition at 1 mg/disc after 24 hrs incubation by disc diffusion assay; format: functional
Method in brief: (§1)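 Inocula grown in Mueller Hinton broth for 24 h at 37 °C and swabbed onto Mueller Hinton agar. Discs carried 1 mg compound each and stood 30 min at room temperature before 24 h incubation at 37 °C. Solvent as negative control. Inhibition zones recorded in mm; experiment done twice.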

Staphylococcus aureus [2] = assay: Antimicrobial activity against Staphylococcus aureus MTCC 96 assessed as zone of inhibition at 1 mg/disc after 24 hrs incubation by disc diffusion assay; format: functional; method in brief: as §1
Staphylococcus aureus [3] = assay: Antimicrobial activity against methicillin-resistant Staphylococcus aureus assessed as zone of inhibition at 1 mg/disc after 24 hrs incubation by disc diffusion assay; format: functional
Method in brief: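 Inoculum grown in Mueller Hinton broth 24 h at 37°C, swabbed onto Mueller Hinton agar and dried 10 min. Discs loaded at 1 mg/disc, then 30 min at room temperature for diffusion. Plates incubated 24 h at 37°C. Solvent negative control; streptomycin positive control. Zone of inhibition read in mm; experiment done twice.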

Micrococcus luteus [4] = assay: Antimicrobial activity against Micrococcus luteus MTCC 106 assessed as zone of inhibition at 1 mg/disc after 24 hrs incubation by disc diffusion assay; format: functional; method in brief: as §1
Klebsiella aerogenes [5] = assay: Antimicrobial activity against Enterobacter aerogenes MTCC 111 assessed as zone of inhibition at 1 mg/disc after 24 hrs incubation by disc diffusion assay; format: functional; method in brief: as §1
Salmonella typhimurium [6] = assay: Antimicrobial activity against Salmonella typhimurium MTCC 1251 assessed as zone of inhibition at 1 mg/disc after 24 hrs incubation by disc diffusion assay; format: functional, Salmonella enterica subsp. enterica serovar Typhimurium; conditions: for inhibition: Salmonella enterica subsp. enterica serovar Typhimurium; method in brief: as §1
Klebsiella pneumoniae [7] = assay: Antimicrobial activity against Klebsiella pneumonia MTCC 109 assessed as zone of inhibition at 1 mg/disc after 24 hrs incubation by disc diffusion assay; format: functional; method in brief: as §1
Proteus vulgaris [8] = assay: Antimicrobial activity against Proteus vulgaris MTCC 1771 assessed as zone of inhibition at 1 mg/disc after 24 hrs incubation by disc diffusion assay; format: functional; method in brief: as §1
Shigella flexneri [9] = assay: Antimicrobial activity against Shigella flexneri MTCC 1457 assessed as zone of inhibition at 1 mg/disc after 24 hrs incubation by disc diffusion assay; format: functional; method in brief: as §1
Candida albicans = assay: Antifungal activity against Candida albicans MTCC 227 assessed as zone of inhibition at 1 mg/disc after 48 hrs incubation by disc diffusion assay; format: functional
Method in brief: (§2)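 Disc diffusion on Mueller Hinton agar with swabbed cultures, 1 mg compound per disc. Discs stood 30 min at room temperature for diffusion, then plates incubated 48 h at 28 °C. Solvent as negative control. Yeast pre-grown in Sabouraud dextrose broth at 28 °C for 48-72 h; filamentous fungal spores came from SDA slants grown 10 days at 28 °C. Zone diameters in mm; run twice.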

Malassezia pachydermatis = assay: Antifungal activity against Malassezia pachydermatis assessed as zone of inhibition at 1 mg/disc after 48 hrs incubation by disc diffusion assay; format: functional; method in brief: as §2
Staphylococcus aureus [10] = assay: Antimicrobial activity against Staphylococcus aureus MTCC 96 assessed as absence of visible growth after 48 to 72 hrs; format: functional
Staphylococcus aureus [11] = assay: Antimicrobial activity against methicillin-resistant Staphylococcus aureus assessed as absence of visible growth after 48 to 72 hrs; format: functional
Method in brief: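 Broth two-fold serial dilution in 96-well plates, 1000 to 7.81 µg/mL, compound dissolved in DMSO (2%). Inoculum grown in Mueller Hinton broth 24 h at 37°C. Streptomycin positive control. 5 µl of tested broth plated on MHA; MIC is the lowest concentration inhibiting visible growth on agar.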

Micrococcus luteus [12] = assay: Antimicrobial activity against Micrococcus luteus MTCC 106 assessed as absence of visible growth after 48 to 72 hrs; format: functional
Klebsiella aerogenes [13] = assay: Antimicrobial activity against Enterobacter aerogenes MTCC 111 assessed as absence of visible growth after 48 to 72 hrs; format: functional
Salmonella typhimurium [14] = assay: Antimicrobial activity against Salmonella typhimurium MTCC 1251 assessed as absence of visible growth after 48 to 72 hrs; format: functional, Salmonella enterica subsp. enterica serovar Typhimurium; conditions: Salmonella enterica
Proteus vulgaris [15] = assay: Antimicrobial activity against Proteus vulgaris MTCC 1771 assessed as absence of visible growth after 48 to 72 hrs; format: functional
Shigella flexneri [16] = assay: Antimicrobial activity against Shigella flexneri MTCC 1457 assessed as absence of visible growth after 24 hrs
Klebsiella pneumoniae [17] = assay: Antimicrobial activity against Klebsiella pneumonia MTCC 109 assessed as absence of visible growth after 24 hrs
[18] = test system: Staphylococcus epidermidis; assay: Antimicrobial activity against Staphylococcus epidermidis MTCC 3615 assessed as absence of visible growth after 24 hrs

Structure (SMILES)	inhibition zone (IZ) [1]	inhibition zone (IZ) (Staphylococcus aureus [2])	inhibition zone (IZ) (Staphylococcus aureus [3])	inhibition (Micrococcus luteus [4])	inhibition zone (IZ) (Klebsiella aerogenes [5])	inhibition zone (IZ) (Salmonella typhimurium [6])	inhibition (Klebsiella pneumoniae [7])	inhibition (Proteus vulgaris [8])	inhibition zone (IZ) (Shigella flexneri [9])	inhibition (Candida albicans)	inhibition (Malassezia pachydermatis)	inhibition [1]	inhibition (Staphylococcus aureus [2])	inhibition (Staphylococcus aureus [3])	inhibition (Klebsiella aerogenes [5])	inhibition (Salmonella typhimurium [6])	inhibition zone (IZ) (Klebsiella pneumoniae [7])	inhibition zone (IZ) (Proteus vulgaris [8])	inhibition (Shigella flexneri [9])	inhibition zone (IZ) (Micrococcus luteus [4])	further results
N#CC1=C(N)C2(C(=O)c3ccccc3C2=O)[C@@H](c2ccc(Cl)cc2)[C@@H]2CCCC=C12 (relative stereo)	8 mm	9 mm	13 mm	inactive	13 mm	10 mm	inactive	inactive	8 mm	inactive	inactive										
Cc1ccc([C@H]2[C@@H]3CCCC=C3C(C#N)=C(N)C23C(=O)CCCC3=O)cc1 (relative stereo)				inactive						inactive	inactive	inactive	inactive	inactive	inactive	inactive	10 mm	9 mm	inactive		
N#CC1=C(N)[C@]2(C(=O)Nc3ccccc32)[C@@H](c2ccoc2)[C@@H]2CCCC=C12			10 mm				inactive	inactive		inactive	inactive	inactive	inactive		inactive	inactive			inactive	8 mm	
COc1ccc([C@H]2[C@@H]3CCC=C3C(C#N)=C(N)C23C(=O)c2ccccc2C3=O)cc1 (relative stereo)			10 mm					inactive		inactive	inactive	inactive	inactive		inactive	inactive	11 mm		inactive	8 mm	
N#CC1=C(N)C2(C(=O)c3ccccc3C2=O)[C@@H](c2ccccc2F)[C@@H]2CCCC=C12 (relative stereo)	14 mm	14 mm	13 mm		12 mm	10 mm			14 mm		inactive						16 mm	12 mm		15 mm	inhibition zone (IZ) (Candida albicans): 10 mm; MIC (Staphylococcus aureus [10]): 250 µg/mL (≈ 627 µM); MIC (Staphylococcus aureus [11]): 250 µg/mL (≈ 627 µM); MIC (Micrococcus luteus [12]): 250 µg/mL (≈ 627 µM); MIC (Klebsiella aerogenes [13]): 250 µg/mL (≈ 627 µM); MIC (Salmonella typhimurium [14]): 500 µg/mL (≈ 1250 µM); MIC (Proteus vulgaris [15]): 250 µg/mL (≈ 627 µM); MIC (Shigella flexneri [16]): 250 µg/mL (≈ 627 µM); MIC (Klebsiella pneumoniae [17]): 125 µg/mL (≈ 314 µM); MIC [18]: 250 µg/mL (≈ 627 µM)
COc1ccc([C@H]2[C@@H]3CCCC=C3C(C#N)=C(N)C23C(=O)c2ccccc2C3=O)cc1 (relative stereo)	12 mm	11 mm			10 mm			inactive		inactive				inactive		inactive	10 mm		inactive	11 mm	inhibition zone (IZ) (Malassezia pachydermatis): 10 mm
